The values below come from ChEMBL document CHEMBL1157720, “Development of carbohydrate-derived inhibitors of acid sphingomyelinase” (Bioorg Med Chem, 2010).

The structures appear in SMILES notation. Active and inactive are the calls of the source. The rule behind the calls is not given here.

What is called IC50 is the point on the concentration scale where inhibition reaches its midpoint. Broadly, the Km is the concentration of substrate that gives half-maximal velocity.

Assay [1] is described as follows: Inhibition of aSMase in rat brain microsomal homogenate by fluorescence assay.
Assay [2] concerns the target T1, Sphingomyelin phosphodiesterase 2 (Rattus norvegicus, UniProt Q9ET64).
T1 sequence (Q9ET64 whole entry): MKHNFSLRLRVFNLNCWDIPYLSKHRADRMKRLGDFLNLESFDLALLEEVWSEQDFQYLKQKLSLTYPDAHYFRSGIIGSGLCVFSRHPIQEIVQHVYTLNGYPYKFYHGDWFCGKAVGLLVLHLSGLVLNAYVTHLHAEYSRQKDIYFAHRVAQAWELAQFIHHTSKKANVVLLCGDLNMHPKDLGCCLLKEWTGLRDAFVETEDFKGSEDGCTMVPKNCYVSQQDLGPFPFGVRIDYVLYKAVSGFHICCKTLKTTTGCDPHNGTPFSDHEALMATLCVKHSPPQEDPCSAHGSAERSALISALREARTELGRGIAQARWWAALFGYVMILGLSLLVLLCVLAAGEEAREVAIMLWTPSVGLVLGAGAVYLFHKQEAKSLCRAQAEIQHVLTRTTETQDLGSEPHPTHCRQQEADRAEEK
Nature of the assay: Inhibition of nSMase in rat brain microsomal homogenate by micellar 14C-sphingomyelin assay.

The species entered for another assay is Rattus norvegicus. The conditions noted are these: Brain, Microsomal.
The subject of another assay is HEK293. Put plainly: Inhibition of dexamethasone-induced apoptosis in HEK293 cells assessed as decrease in DNA fragmentation at 1 to 2 uM after 7 hrs by ELISA. It is filed as functional, cell-based. The conditions noted are these: Homo sapiens. Put shortly:
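HEK-293 cells in medium with BrdU labelling solution (10 µM final) were plated at about 0.5 × 10³ cells/well. After 16 h they were washed and re-fed, then given 10^-8 M dexamethasone plus inhibitor for 7 h. Supernatant went to an anti-BrdU ELISA (secondary antibody, TMB), with absorbance at 370 nm. Quintuplicate.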
For orientation: An ELISA detects its analyte on a solid surface through an enzyme-linked reagent.

Take `CCCCCCCCS(=O)(=O)OC[C@H]1OC(O)[C@H](OP(=O)(O)O)[C@@H](O)[C@@H]1OP(=O)(O)O` (some centres not stated): the figures for the IC50 in assay [1] and in assay [2] were 2.34 µM and more than 100 µM, respectively.

Consider `CCCCCCS(=O)(=O)OC[C@H]1OC(O)[C@H](OP(=O)(O)O)[C@@H](O)[C@@H]1OP(=O)(O)O` (some centres not stated), for which, in assay [2], the half-maximal inhibitory concentration (IC50) is more than 100 µM.

For `CCS(=O)(=O)OC[C@H]1OC(O)[C@H](OP(=O)(O)O)[C@@H](O)[C@@H]1OP(=O)(O)O` (some centres not stated), the IC50 in assay [1] is 39.6 µM; in assay [2], more than 100 µM.

In assay [1], `O=P(O)(O)OC[C@H]1OC[C@H](OP(=O)(O)O)C[C@@H]1OP(=O)(O)O` registered a 50% inhibitory concentration (IC50) of more than 50 µM.

Take `O=P(O)(O)OC[C@H]1OC(O)[C@H](OP(=O)(O)O)[C@@H](O)[C@@H]1OP(=O)(O)O` (some centres not stated): the IC50 in assay [1] is more than 50 µM.

Turning to `CCCCCC/C=C\C=C/C/C=C\C/C=C\CCCC(=O)OC(COC(=O)CCCCCCCCCCCCCCCCC)COP(=O)(O)O[C@@H]1[C@H](O)[C@H](OP(=O)(O)O)[C@@H](O)[C@H](OP(=O)(O)O)[C@H]1O` (some centres not stated), in the assay filed under Rattus norvegicus, the Michaelis constant (Km) is 0.53 µM. Moreover, the half-maximal inhibitory concentration (IC50) in assay [2] is more than 100 µM.

`CCCCCCCCCCCCS(=O)(=O)OC[C@H]1OC(O)[C@H](OP(=O)(O)O)[C@@H](O)[C@@H]1OP(=O)(O)O` (some centres not stated): the IC50 in assay [1] is 0.44 µM; in assay [2] it was more than 100 µM. Further, the outcome in the assay on HEK293 was Active.
